Assay results from ChEMBL document CHEMBL4425120, “N1-Azinylsulfonyl-1H-indoles: 5-HT6 Receptor Antagonists with Procognitive and Antidepressant-Like Properties” (ACS Med Chem Lett, 2016).
Calls of active or inactive are those of the source. No cut-off for these calls is given here.

Assays:
[1] = target: T1, 5-hydroxytryptamine receptor 6 (Homo sapiens, UniProt P50406); experiment: Displacement of [3H]-LSD from human 5-HT6 receptor expressed in HEK293 cells by microbeta liquid scintillation counting; assay type: cell-based
Method in brief: (§1)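 Ki values reported as the mean of two independent radioligand binding experiments.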

[2] = target: T2, 5-hydroxytryptamine receptor 1A (Homo sapiens, UniProt P08908); experiment: Displacement of [3H]-8-OH-DPAT from human 5-HT1A receptor expressed in HEK293 cells by microbeta liquid scintillation counting; assay type: cell-based; method in brief: as §1
T2 sequence (P08908 whole entry): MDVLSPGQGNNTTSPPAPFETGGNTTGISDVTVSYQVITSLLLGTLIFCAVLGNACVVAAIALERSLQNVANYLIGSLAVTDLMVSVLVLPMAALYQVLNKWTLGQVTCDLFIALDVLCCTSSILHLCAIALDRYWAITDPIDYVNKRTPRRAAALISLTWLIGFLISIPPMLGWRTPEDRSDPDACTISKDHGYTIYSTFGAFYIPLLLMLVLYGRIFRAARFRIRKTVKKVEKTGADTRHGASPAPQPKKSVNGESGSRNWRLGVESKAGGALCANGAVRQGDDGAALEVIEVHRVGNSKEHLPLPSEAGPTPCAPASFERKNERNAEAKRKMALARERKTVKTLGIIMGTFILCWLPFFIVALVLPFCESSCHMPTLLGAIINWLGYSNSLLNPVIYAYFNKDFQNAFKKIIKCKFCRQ

[3] = target: 5-hydroxytryptamine receptor 2A (Homo sapiens, UniProt P28223); experiment: Displacement of [3H]-Ketanserin from human 5-HT2A receptor expressed in HEK293 cells by microbeta liquid scintillation counting; assay type: cell-based; method in brief: as §1
[4] = target: 5-hydroxytryptamine receptor 7 (Homo sapiens, UniProt P34969); experiment: Displacement of [3H]-5-CT from human 5-HT7B receptor expressed in HEK293 cells by microbeta liquid scintillation counting; assay type: cell-based; method in brief: as §1
D(2) dopamine receptor = D(2) dopamine receptor (Homo sapiens, UniProt P14416); experiment: Displacement of [3H]-Raclopride from human D2L receptor expressed in HEK293 cells by microbeta liquid scintillation counting; assay type: cell-based; method in brief: as §1
Homo sapiens [5] = species on record: Homo sapiens; experiment: Selectivity ratio of Ki for human 5-HT1A receptor expressed in HEK293 cells to Ki for human 5-HT6 receptor expressed in HEK293 cells; assay type: cell-based
Homo sapiens [6] = species on record: Homo sapiens; experiment: Selectivity ratio of Ki for human 5-HT2A receptor expressed in HEK293 cells to Ki for human 5-HT6 receptor expressed in HEK293 cells; assay type: cell-based
[7] = target: T1, 5-hydroxytryptamine receptor 6; experiment: Antagonist activity at human recombinant 5-HT6 receptor expressed in CHO cells assessed as inhibition of serotonin-induced intracellular cAMP accumulation after 30 mins by HTRF assay; assay type: functional, cell-based
[8] = target: Muscarinic acetylcholine receptor M1 (Homo sapiens) (UniProt P11229); experiment: Displacement of [3H]pirenzepine from human recombinant muscarinic M1 receptor expressed in CHO cells after 60 mins by scintillation counting; assay type: cell-based
[9] = target: 5-hydroxytryptamine receptor 2C (Homo sapiens) (UniProt P28335); experiment: Displacement of [3H]mesulergine from human recombinant 5-HT2C receptor expressed in HEK293 cells after 120 mins by scintillation counting; assay type: cell-based
[10] = target: Sodium-dependent serotonin transporter (Homo sapiens) (UniProt P31645); experiment: Displacement of [3H]imipramine from human recombinant SERT expressed in CHO cells after 60 mins by scintillation counting; assay type: cell-based
[11] = target: 5-hydroxytryptamine receptor 2B (Homo sapiens) (UniProt P41595); experiment: Agonist activity at human recombinant 5-HT2B receptor expressed in HEK-293 cells assessed as IP1 accumulation at 1 uM after 30 mins by HTRF assay; assay type: functional, cell-based
D(3) dopamine receptor [12] = target: T3, D(3) dopamine receptor (Homo sapiens, UniProt P35462); experiment: Displacement of [3H]-methyl-spiperone from human recombinant dopamine D3 receptor expressed in CHO cells after 60 mins by scintillation counting; assay type: cell-based
Cytochrome P450 1A2 = Cytochrome P450 1A2 (Homo sapiens, UniProt P05177); experiment: Inhibition of human CYP1A2 expressed in supersomes assessed as caffeine 3-N-demethylation after 15 mins by HPLC analysis; assay type: ADME
Cytochrome P450 2C9 = Cytochrome P450 2C9 (Homo sapiens, UniProt P11712); experiment: Inhibition of human CYP2C9 expressed in supersomes assessed as diclofenac 4'-hydroxylation after 15 mins by HPLC analysis; assay type: ADME
Cytochrome P450 2C19 = Cytochrome P450 2C19 (Homo sapiens, UniProt P33261); experiment: Inhibition of human CYP2C19 expressed in supersomes assessed as perazine N-demethylation after 15 mins by HPLC analysis; assay type: ADME
Cytochrome P450 2D6 = Cytochrome P450 2D6 (Homo sapiens, UniProt P10635); experiment: Inhibition of human CYP2D6 expressed in supersomes assessed as bufuralol 1'-hydroxylation after 15 mins by HPLC analysis; assay type: ADME
Cytochrome P450 3A4 = Cytochrome P450 3A4 (Homo sapiens, UniProt P08684); experiment: Inhibition of human CYP3A4 expressed in supersomes assessed as testosterone 6beta-hydroxylation after 15 mins by HPLC analysis; assay type: ADME
[13] = Solubility of the compound at pH 7.4; assay type: physicochemical; details: buffer
[14] = Solubility of the compound at pH 2; assay type: physicochemical; details: buffer
[15] = Intrinsic clearance in rat liver microsomes at 20 uM after 15 mins in presence of NADPH-regenerating system by UPLC/MS analysis; assay type: ADME, Microsome; details: read-out: CLH
[16] = Mutagenicity in Salmonella typhimurium TA100 at 0.2 to 16 ug/ml after 48 hrs by Ames test; assay type: toxicity; details: salmonella enterica subsp. enterica serovar typhimurium
[17] = Mutagenicity in Salmonella typhimurium TA1535 at 0.2 to 16 ug/ml after 48 hrs by Ames test; assay type: toxicity; details: salmonella enterica subsp. enterica serovar typhimurium
[18] = Mutagenicity in Salmonella typhimurium TA98 at 0.2 to 16 ug/ml after 48 hrs by Ames test; assay type: toxicity; details: salmonella enterica subsp. enterica serovar typhimurium
[19] = Mutagenicity in Salmonella typhimurium TA1537 at 0.2 to 16 ug/ml after 48 hrs by Ames test; assay type: toxicity; details: salmonella enterica subsp. enterica serovar typhimurium
[20] = Drug uptake in Wistar rat brain at 3 mg/kg, ip after 30 mins by LC-MS/MS analysis; assay type: ADME, organism-based; details: read-out: Drug uptake
Method in brief: (§2)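 Male Wistar rats received a single 3 mg/kg i.p. dose. Brain and plasma drug levels were measured at 15, 30 and 90 min after dosing. Brain level is expressed as ng/g tissue, alongside the brain-to-plasma concentration ratio.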

[21] = Ratio of drug level in Wistar rat brain to plasma at 3 mg/kg, ip after 15 to 90 mins by LC-MS/MS analysis; assay type: ADME, organism-based; details: read-out: BPR; method in brief: as §2
Rattus norvegicus = experiment: Antidepressant activity in Sprague-Dawley rat assessed as increase in climbing time at 0.3 mg/kg, ip adminstered 60 mins prior to testing measured for 5 mins by forced swimming test; assay type: functional, organism-based
Method in brief: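 Modified forced swim test in rats with i.p. dosing. Immobility time and climbing time were scored. Data are mean ± SEM, n = 7–8 animals per group, compared against the vehicle-treated group.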

[22] = Toxicity in Sprague-Dawley rat assessed as effect on locomotory activity at 0.1 to 1 mg/kg, ip measured for 5 mins by open field test; assay type: organism-based; details: in vivo
[23] = target: Histamine H1 receptor (Homo sapiens) (UniProt P35367); experiment: Displacement of [3H]pyrilamine from human recombinant histamine H1 receptor expressed in HEK293 cells after 60 mins by scintillation counting.; assay type: cell-based
D(3) dopamine receptor [24] = target: T3, D(3) dopamine receptor; experiment: Antagonist activity at human recombinant dopamine D3 receptor expressed in CHO cells assessed as inhibition of dopamine-induced cAMP accumulation after 30 mins by HTRF assay; assay type: functional, cell-based

T1 sequence (P50406 whole entry): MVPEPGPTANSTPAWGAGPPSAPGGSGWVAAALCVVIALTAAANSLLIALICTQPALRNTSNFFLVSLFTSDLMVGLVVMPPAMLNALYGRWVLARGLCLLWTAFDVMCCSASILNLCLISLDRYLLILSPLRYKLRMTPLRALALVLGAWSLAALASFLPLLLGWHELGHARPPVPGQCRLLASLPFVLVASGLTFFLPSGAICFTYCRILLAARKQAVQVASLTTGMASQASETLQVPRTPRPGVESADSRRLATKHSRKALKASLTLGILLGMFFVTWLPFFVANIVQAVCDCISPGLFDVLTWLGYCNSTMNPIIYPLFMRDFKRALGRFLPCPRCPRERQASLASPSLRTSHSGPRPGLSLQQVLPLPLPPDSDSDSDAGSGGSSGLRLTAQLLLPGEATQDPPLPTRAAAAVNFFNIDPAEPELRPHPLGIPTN
T3 sequence (P35462 whole entry): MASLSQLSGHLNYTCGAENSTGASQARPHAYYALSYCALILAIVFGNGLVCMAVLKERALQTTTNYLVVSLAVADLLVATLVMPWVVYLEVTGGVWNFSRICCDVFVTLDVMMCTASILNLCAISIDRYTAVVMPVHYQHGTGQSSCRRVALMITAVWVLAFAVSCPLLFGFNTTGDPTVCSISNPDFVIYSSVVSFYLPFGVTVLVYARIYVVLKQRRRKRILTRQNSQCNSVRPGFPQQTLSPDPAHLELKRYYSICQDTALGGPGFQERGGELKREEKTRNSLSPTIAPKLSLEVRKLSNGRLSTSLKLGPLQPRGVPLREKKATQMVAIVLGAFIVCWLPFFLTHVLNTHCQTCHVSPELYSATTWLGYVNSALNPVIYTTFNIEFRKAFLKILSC
Sequence of 5-hydroxytryptamine receptor 2A (P28223 whole entry): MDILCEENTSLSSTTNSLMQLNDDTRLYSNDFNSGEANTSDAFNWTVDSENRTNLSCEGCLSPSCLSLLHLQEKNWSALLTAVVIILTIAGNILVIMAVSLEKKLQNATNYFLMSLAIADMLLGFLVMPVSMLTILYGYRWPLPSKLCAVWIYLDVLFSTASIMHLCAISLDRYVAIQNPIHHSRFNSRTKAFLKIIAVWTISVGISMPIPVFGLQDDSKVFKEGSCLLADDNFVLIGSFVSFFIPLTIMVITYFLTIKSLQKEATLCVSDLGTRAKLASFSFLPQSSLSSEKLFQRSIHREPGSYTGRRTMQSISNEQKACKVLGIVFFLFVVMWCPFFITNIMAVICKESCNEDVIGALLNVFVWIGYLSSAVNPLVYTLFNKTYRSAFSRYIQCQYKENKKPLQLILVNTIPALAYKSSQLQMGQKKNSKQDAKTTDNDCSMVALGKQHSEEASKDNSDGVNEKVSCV
Sequence of Histamine H1 receptor (Homo sapiens) (P35367 whole entry): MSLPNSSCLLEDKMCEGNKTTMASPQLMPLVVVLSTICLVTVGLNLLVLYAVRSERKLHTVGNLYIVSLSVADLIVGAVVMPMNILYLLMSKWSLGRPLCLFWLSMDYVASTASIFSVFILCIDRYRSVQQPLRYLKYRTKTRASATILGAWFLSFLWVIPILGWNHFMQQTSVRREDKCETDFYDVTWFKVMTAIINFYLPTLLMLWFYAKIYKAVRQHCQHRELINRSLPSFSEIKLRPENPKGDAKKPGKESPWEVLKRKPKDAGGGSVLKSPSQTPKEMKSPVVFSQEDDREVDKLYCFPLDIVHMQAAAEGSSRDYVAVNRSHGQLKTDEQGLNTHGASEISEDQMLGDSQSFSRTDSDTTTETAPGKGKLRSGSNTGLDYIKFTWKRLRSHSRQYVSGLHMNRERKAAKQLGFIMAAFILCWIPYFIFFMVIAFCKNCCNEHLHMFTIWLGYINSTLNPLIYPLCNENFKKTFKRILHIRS
Sequence of Cytochrome P450 2D6 (P10635 whole entry): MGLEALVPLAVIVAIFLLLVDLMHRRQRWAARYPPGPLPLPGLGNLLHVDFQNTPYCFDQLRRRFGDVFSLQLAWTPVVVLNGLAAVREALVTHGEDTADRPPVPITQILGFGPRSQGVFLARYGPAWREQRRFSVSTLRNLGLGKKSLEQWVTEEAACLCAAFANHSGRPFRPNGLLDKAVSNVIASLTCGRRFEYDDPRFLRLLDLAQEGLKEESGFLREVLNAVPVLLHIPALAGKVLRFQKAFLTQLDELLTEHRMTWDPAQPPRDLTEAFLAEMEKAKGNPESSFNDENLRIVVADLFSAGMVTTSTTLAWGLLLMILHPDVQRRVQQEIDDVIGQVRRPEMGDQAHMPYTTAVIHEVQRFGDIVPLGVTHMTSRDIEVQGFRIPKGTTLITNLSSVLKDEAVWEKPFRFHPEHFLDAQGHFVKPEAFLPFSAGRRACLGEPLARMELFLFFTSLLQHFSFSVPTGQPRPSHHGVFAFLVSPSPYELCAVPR
Sequence of Cytochrome P450 2C19 (P33261 whole entry): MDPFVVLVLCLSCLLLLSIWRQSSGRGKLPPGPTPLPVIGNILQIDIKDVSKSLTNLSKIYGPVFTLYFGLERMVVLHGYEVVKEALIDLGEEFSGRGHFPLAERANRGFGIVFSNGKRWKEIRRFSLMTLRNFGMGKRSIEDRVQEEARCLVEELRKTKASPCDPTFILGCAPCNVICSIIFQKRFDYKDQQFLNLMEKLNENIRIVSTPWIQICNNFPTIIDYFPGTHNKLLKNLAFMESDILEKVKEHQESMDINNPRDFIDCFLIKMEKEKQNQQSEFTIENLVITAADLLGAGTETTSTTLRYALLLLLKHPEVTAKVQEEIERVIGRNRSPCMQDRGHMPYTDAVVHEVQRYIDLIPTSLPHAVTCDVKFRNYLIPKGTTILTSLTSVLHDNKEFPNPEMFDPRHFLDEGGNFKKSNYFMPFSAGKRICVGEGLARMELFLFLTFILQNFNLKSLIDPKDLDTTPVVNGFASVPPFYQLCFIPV
Sequence of Muscarinic acetylcholine receptor M1 (Homo sapiens) (P11229 whole entry): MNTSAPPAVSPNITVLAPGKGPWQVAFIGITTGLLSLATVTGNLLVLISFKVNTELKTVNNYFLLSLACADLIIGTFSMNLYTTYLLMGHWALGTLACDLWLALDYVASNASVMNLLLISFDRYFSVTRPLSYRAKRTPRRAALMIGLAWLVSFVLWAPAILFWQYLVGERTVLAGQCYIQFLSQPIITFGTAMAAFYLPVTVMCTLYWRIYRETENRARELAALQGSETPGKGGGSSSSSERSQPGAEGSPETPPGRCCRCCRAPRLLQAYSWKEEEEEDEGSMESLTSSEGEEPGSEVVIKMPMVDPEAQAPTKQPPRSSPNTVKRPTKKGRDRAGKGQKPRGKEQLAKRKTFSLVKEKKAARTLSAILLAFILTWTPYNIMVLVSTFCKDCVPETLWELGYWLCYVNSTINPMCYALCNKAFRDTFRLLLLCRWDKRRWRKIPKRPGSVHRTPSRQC
Sequence of 5-hydroxytryptamine receptor 2C (Homo sapiens) (P28335 whole entry): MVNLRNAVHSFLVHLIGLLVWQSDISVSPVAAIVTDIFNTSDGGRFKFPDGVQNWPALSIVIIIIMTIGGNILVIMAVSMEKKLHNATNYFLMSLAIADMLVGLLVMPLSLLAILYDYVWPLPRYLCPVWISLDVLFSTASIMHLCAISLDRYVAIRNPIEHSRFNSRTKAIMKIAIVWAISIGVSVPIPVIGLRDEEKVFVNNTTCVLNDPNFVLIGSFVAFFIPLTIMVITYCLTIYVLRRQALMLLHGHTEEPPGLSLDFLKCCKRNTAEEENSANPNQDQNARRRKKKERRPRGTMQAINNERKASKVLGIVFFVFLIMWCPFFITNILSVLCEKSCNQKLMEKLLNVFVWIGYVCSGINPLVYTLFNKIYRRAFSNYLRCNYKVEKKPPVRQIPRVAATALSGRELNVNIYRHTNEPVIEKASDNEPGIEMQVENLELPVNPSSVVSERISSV
Sequence of 5-hydroxytryptamine receptor 2B (Homo sapiens) (P41595 whole entry): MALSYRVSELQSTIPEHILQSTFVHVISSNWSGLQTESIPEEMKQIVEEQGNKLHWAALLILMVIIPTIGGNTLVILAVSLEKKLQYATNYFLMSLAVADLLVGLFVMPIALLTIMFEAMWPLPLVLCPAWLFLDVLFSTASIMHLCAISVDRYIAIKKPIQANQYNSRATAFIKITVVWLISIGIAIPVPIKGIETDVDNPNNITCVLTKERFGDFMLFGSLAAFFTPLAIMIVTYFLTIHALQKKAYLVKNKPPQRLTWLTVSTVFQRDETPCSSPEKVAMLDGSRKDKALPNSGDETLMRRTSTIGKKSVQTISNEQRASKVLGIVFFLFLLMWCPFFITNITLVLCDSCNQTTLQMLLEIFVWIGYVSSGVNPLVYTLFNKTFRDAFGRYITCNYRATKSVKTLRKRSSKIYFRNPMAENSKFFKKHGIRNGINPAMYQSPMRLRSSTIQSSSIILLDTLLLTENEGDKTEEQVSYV
Sequence of 5-hydroxytryptamine receptor 7 (P34969 whole entry): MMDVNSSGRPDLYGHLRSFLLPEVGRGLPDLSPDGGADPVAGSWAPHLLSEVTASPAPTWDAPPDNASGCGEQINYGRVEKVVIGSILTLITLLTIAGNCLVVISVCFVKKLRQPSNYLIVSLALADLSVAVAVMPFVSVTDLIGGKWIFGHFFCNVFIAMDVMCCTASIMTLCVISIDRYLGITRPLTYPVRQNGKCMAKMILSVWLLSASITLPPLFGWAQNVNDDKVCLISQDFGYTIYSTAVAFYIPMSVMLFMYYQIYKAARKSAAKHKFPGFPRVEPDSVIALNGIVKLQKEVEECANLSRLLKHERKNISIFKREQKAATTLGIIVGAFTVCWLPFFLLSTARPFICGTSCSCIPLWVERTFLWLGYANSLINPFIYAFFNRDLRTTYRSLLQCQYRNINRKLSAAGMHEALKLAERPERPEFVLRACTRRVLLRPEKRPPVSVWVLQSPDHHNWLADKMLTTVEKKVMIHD

Row | SMILES | Ki [1] | Ki [2] | Ki [3] | Ki [4] | Ki (D(2) dopamine receptor) | Ratio Ki (Homo sapiens [5]) | Ratio Ki (Homo sapiens [6]) | Kb [7] | inhibition [8] | inhibition [9] | inhibition [10] | Activity [11] | Ki (D(3) dopamine receptor [12]) | IC50 (Cytochrome P450 1A2) | IC50 (Cytochrome P450 2C9) | IC50 (Cytochrome P450 2C19) | IC50 (Cytochrome P450 2D6) | IC50 (Cytochrome P450 3A4) | solubility [13] | solubility [14] | other results
1 | COc1ccc2c(c1)c(C1=CCNCC1)cn2S(=O)(=O)c1ccc2cccnc2c1 | 0.002 µM | 5.04 µM | 1 µM | 6.25 µM | 0.24 µM | 70 | 70 | 0.0044 µM | 11% | 18% | 4% | < 13% | 0.032 µM | 100 µM | > 100 µM | > 100 µM | > 100 µM | 20 µM | > 5000 µg/mL | > 5000 µg/mL | microsomal CLint at 20 µM [15]: 18 µL/min/mg; Activity [16]: Non-Toxic; Activity [17]: Non-Toxic; Activity [18]: Non-Toxic; Activity [19]: Non-Toxic; concentration at 0.5 h [20]: 21.9 ng/g; Kp [21]: 0.1 to 0.6; Activity (Rattus norvegicus): Active; Activity [22]: Non-Toxic; inhibition [23]: 9%; inhibition (D(3) dopamine receptor [24]): inactive
2 | COc1ccc2c(c1)c(C1=CCNCC1)cn2S(=O)(=O)c1cncc2ccccc12 | 0.003 µM | 5.01 µM | 3.35 µM | 7.83 µM | 3.32 µM | 70 | 70 | 0.0056 µM | 0% | 15% | 6% | < 13% | 0.15 µM | 100 µM | > 100 µM | > 100 µM | > 100 µM | 26 µM | > 5000 µg/mL | > 5000 µg/mL | microsomal CLint at 20 µM [15]: 10 µL/min/mg; Activity [16]: Non-Toxic; Activity [17]: Non-Toxic; Activity [18]: Non-Toxic; Activity [19]: Non-Toxic; concentration at 0.5 h [20]: 18.6 ng/g; Kp [21]: 0.1 to 0.6; Activity (Rattus norvegicus): Active; Activity [22]: Non-Toxic; inhibition [23]: 15%; inhibition (D(3) dopamine receptor [24]): inactive
